Results reported in article PMC11494403 (Nature plants, 2024).

Key:
[1] = MST, binding to Alexa Fluor 647-labelled oligogalacturonide OG7–13^647; details: relative to wild-type RALF22
Summary of the method: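 Wild-type or mutant peptide, titrated from 200µM, against 40nM Alexa Fluor 647-labelled, fully demethylesterified 7-13mer oligogalacturonide. Incubated 10min at RT, then thermophoresis on a Monolith NT.115 at medium MST power and 80% LED excitation. Data kept only at S/N >5 with no aggregation or ligand-induced initial fluorescence change. Kd averaged over 3 independent experiments.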

root = details: RALF1-induced; cited from earlier work
RHs = details: 2 day exposure to exogenous RALF1; cited from earlier work

| Substance | fold reduction in affinity for OG7–13^647 [1] | root growth (root) | root hair length (RHs) |
| --- | --- | --- | --- |
| AQKKYISYGAMARNSVPCSARGASYYNCQAGAQANPYSRGCSTITRCRR [RALF22^R82A,R90A,R100A] | 5.2 fold | – | – |
| RALF1: exogenous RALF1 peptide of an earlier study (ATTKYISYQSLKRNSVPCSRRGASYYNCQNGAQANPYSRGCSKIARCRS; Protein RALF-like 1; UniProt Q9SRY3 72-120, looked up) | – | root growth inhibition | longer RHs |
